High-throughput results: PubChem, Broad Institute
Only some compounds are listed: those with a hit (about 2.9% of all), similar ones and a draw of the others.
S100A4 inh HTS: blocks human S100A4 binding to myosin IIA peptide; inhibition, % at 10.7 µM; S100A4/TAMRA-MyoIIA peptide fluorescence polarization; P26447; hit rate 0.14% among 360,000; AID 652163;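 active = mean inhibition of at least 70% across replicates, with every replicate also reaching that level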
Target sequence (P26447 whole entry, looked up): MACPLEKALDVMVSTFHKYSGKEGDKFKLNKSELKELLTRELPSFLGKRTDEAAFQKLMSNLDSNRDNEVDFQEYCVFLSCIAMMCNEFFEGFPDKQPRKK
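Test system: S100A4 monomer protein; Medium: HEPES pH 7.2 with CaCl2, KCl, NaCl, DTT, Triton; Probe or stimulus: TAMRA-labelled myosin IIA heavy-chain peptide probe, 5 nM; Doses: one dose per compound; Times: polarization read 5 min after assay mix addition, stable 5–60 min; Benchmarks: neutral control DMSO, positive control TFP.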
DENV2 CPE rescue: inhibitors of DENV2 cytopathic effect. DENV2-infected cells, cytopathic effect rescue, plate reader. CPE inhibition, % at 9.99 µM. hit rate 1.7% among 350,000. AID 651640; in the data active = CPE inhibition above about 20%, passing the limit was not always enough; tested in BHK-21 cells;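 note: 0% = median of neutral control wells and 100% = median of positive control wells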
SIRT5 inh: sirtuin-5 (human) deacylase inhibition. AID 652115. inhibition, % at 15 µM. Purified SirT5, succinyl-peptide AMC, trypsin-coupled fluorescence. Q9NXA8. hit rate 1.1% among 330,000; in the data active = inhibition above about 15%
Target sequence (Q9NXA8 whole entry, looked up): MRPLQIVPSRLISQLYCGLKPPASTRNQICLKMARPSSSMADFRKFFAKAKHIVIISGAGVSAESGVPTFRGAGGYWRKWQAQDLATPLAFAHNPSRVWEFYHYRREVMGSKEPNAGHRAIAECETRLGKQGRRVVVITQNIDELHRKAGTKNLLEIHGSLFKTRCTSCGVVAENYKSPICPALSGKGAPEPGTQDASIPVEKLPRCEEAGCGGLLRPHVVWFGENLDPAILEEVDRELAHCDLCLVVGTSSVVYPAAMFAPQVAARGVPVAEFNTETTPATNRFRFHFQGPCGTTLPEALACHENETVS
CAL PDZ FP-1: inhibitors of human CAL PDZ peptide binding. Q9HD26. hit rate 0.02% among 330,000. inhibition, % at 20 µM. purified CAL PDZ, TMR-peptide fluorescence polarization, 1 h;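 active = highest replicate inhibition of at least 40%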;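 note: plate controls were DMSO neutral control wells for no effect and unlabeled competitor peptide control wells for full effect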
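Material: tagged CAL PDZ domain; buffer or medium: 25 mM sodium phosphate pH 7.4, 150 mM NaCl, TCEP, IgG, Thesit; compound dosing: single point, 20 µM; schedule: 1 h incubation at room temperature before polarization reading; measured by: FP readout, S and P plane fluorescence; read-out basis: percent inhibition from loss of millipolarization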
ERAP1 inh: inhibitors of human ERAP1 aminopeptidase; Q9NZ08; recombinant ERAP1, Leu-AMC fluorescence, 60 min; inhibition, % at 10.7 µM; hit rate 0.15% among 340,000; AID 652197;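 active = mean replicate inhibition of at least 30%, or all replicates individually reaching that 30% level; inactive = mean below 30% and not every replicate reaching it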;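 note: 0% = neutral control wells and 100% = L-leucinethiol positive control wells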
CAL PDZ FP-2: inhibitors of human CAL PDZ peptide binding. inhibition, % at 24.9 µM. Q9HD26. purified CAL PDZ, TMR-peptide fluorescence polarization, 1 h. hit rate 0.92% among 300,000;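 active = mean inhibition of at least 30% with at least half of replicates also reaching 30%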;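 note: 0% = DMSO neutral control and 100% = excess unlabeled competitor peptide PRC23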
An asterisk follows results filed as active; ? = inconclusive; nt = no result given.

SMILES	S100A4 inh HTS	DENV2 CPE rescue	SIRT5 inh	CAL PDZ FP-1	ERAP1 inh	CAL PDZ FP-2
O=C(C[C@H]1C[C@@H]2c3cc(NC(=O)C4CCC4)ccc3O[C@@H]2[C@H](CO)O1)NCc1ccccc1	6.0	22.7*	0.1	nt	4.2	nt
C[C@@H]1CN([C@H](C)CO)C(=O)c2cc(NC(=O)C3CC3)ccc2O[C@@H]1CN(C)Cc1ccc2c(c1)OCO2	14.3	7.2	16.6*	nt	nt	nt
CC(C)NC(=O)Nc1ccc2c(c1)C(=O)N([C@H](C)CO)C[C@@H](C)[C@H](CN(C)S(=O)(=O)c1cccs1)OCCCC[C@H](C)O2	-41.0	-8.3	0.3	nt	0.8	nt
COc1ccc(C)cc1Nc1n[n+](-c2ccccc2)c(-c2c(Cl)cccc2Cl)s1	-7.7	7.5	nt	nt	-1.9	nt
CCCCCCC(=O)N(O)C1CC(=O)N(c2ccc(C)cc2)C1=O (stereo unspecified)	nt	nt	nt	-2.0	nt	nt
COC(=O)[C@@H]1[C@@H](CO)[C@@H]2Cn3c(ccc(C4=CCCC4)c3=O)[C@@H]2N1C(=O)Cc1cccnc1	-15.2	10.0	-7.3	nt	0.2	nt
COC(=O)c1ccccc1NC(=O)CSc1nncn1-c1cccnc1	3.0	6.2	nt	-2.8	-2.7	-5.1
C[C@H](CO)N1C[C@H](C)[C@H](CN(C)CC2CCOCC2)Oc2cc(C#CC3CC3)ccc2S1(=O)=O	-9.7	21.7*	-1.6	nt	1.4	nt
Cn1c(=O)[nH]c(=O)c2c1nc(Br)n2Cc1ccc(Cl)cc1	-29.2	?	nt	nt	1.6	nt
C[C@@H]1CN([C@@H](C)CO)C(=O)c2cccc(NC(=O)NC3CCCCC3)c2O[C@H]1CN(C)CC1CCCCC1	-5.0	44.4*	11.0	nt	-3.3	nt
CCOC(=O)c1c(SCCN2CCCCC2)n(-c2ccccc2)c(=S)n(-c2ccccc2)c1=O	0.3	22.5*	-1.5	-0.5	-1.3	0.4
O=C(c1cccnc1)N1CC2(C1)[C@@H](c1ccccc1)[C@@H](CO)N2CC1CC1	3.9	20.3*	-2.6	nt	1.6	nt
C[C@@H]1CN([C@H](C)CO)C(=O)c2cc(NC(=O)NC3CCCCC3)ccc2O[C@@H](C)CCCCO[C@@H]1CN(C)Cc1ccccc1	4.4	-5.4	4.4	nt	-0.7	nt
CSc1ccc(/C=C/C(=O)OCC(=O)N2CCN(S(=O)(=O)c3ccc(C)cc3C)CC2)cc1	-9.4	24.7*	-0.8	-2.4	1.9	0.8
CN1CCN(C(=O)C[C@H]2CC[C@@H]3[C@@H](COc4ccc(NC(=O)C5CCCC5)cc4C(=O)N3C)O2)CC1	4.6	-2.6	5.7	nt	1.8	nt
O=C(C[C@@H]1C[C@@H]2c3cc(NS(=O)(=O)c4ccc(F)cc4)ccc3O[C@@H]2[C@@H](CO)O1)NCc1ccc(-c2ccccc2)cc1	-4.2	-2.6	-2.4	nt	0.5	nt
COc1ccc(S(=O)(=O)Nc2ccc3c(c2)CC(=O)N([C@@H](C)CO)C[C@@H](C)[C@@H](CN(C)C(=O)Nc2ccc4c(c2)OCO4)O3)cc1	1.2	8.7	0.9	nt	2.9	nt
COc1cccc(CN(C)C(=O)[C@@H](Cc2ccccc2)NC(=O)[C@H]2O[C@@H](n3ccc(=O)[nH]c3=O)[C@H](O)[C@@H]2O)c1	-0.1	21.6*	0.6	nt	2.5	nt
CCNS(=O)(=O)c1ccc(CCC(=O)N2CCN(C(=O)OCC)CC2)cc1	3.7	7.3	15.4*	1.5	-2.1	nt
Cc1ccc(S(=O)(=O)N(C)C[C@@H]2Oc3ccc(NS(C)(=O)=O)cc3CC(=O)N([C@@H](C)CO)C[C@H]2C)cc1	0.9	-2.4	-1.2	nt	-5.1	nt
C(=N/Nc1nccs1)/c1cccnc1	1.1	5.1	19.2*	0.9	13.5	-1.1
CN1CCN(C(=O)C[C@@H]2CC[C@H]3[C@@H](COC[C@@H](O)CN3C(=O)Nc3ccc4c(c3)OCO4)O2)CC1	nt	6.6	nt	nt	nt	nt
CN1C[C@H]2[C@@H](c3ccccc31)[C@@H](CO)N2C(=O)C1CCCC1	-4.3	26.7*	-14.1	nt	0.4	nt
Cc1nn(C)cc1C1C2=C(CC(C)(C)CC2=O)N(c2ccccc2)C2=C1C(=O)CC(C)(C)C2	nt	nt	nt	0.0	nt	-5.4
COc1ccccc1-c1ccc2c(c1)O[C@H](CN(C)Cc1ccc3c(c1)OCO3)[C@H](C)CN([C@H](C)CO)S2(=O)=O	3.4	-1.7	21.6*	nt	0.1	nt
SMILES	S100A4 inh HTS	DENV2 CPE rescue	SIRT5 inh	CAL PDZ FP-1	ERAP1 inh	CAL PDZ FP-2
C[C@@H]1CN([C@H](C)CO)C(=O)c2cc(NC(=O)Nc3ccc4c(c3)OCO4)ccc2O[C@@H]1CN(C)Cc1ccc2c(c1)OCO2	13.1	-4.6	1.5	nt	-2.6	nt
COc1ccccc1NC(=O)N1CC[C@@H]2[C@H]1c1cc(C#Cc3ccc(F)cc3)ccc1N(C)[C@@H]2CO	-10.9	2.5	0.6	nt	1.3	nt
Cc1ccc(C)c2sc(NC(=O)C3CC3)nc12	0.2	-6.6	1.3	-1.5	1.2	2.6
C[C@@H]1CN([C@H](C)CO)C(=O)Cc2cc(NS(=O)(=O)c3ccc(F)cc3)ccc2O[C@@H]1CN(C)S(C)(=O)=O	-13.0	30.8*	-0.4	nt	3.7	nt
C/C=C/c1ccc([C@H]2[C@@H](CO)N(C(=O)C3CCCCC3)C23CN(C(=O)NC(C)C)C3)cc1	-5.7	3.4	-0.1	nt	6.7	nt
C[C@H](CO)N1C[C@H](C)[C@H](CN(C)S(=O)(=O)c2cn(C)cn2)OCCCC[C@H](C)Oc2ccc(NC(=O)C3CCCCC3)cc2C1=O	-12.9	-5.6	-0.8	nt	-5.3	nt
C[C@H](CO)N1C[C@H](C)[C@H](CN(C)C)Oc2ccc(NS(=O)(=O)c3ccccc3)cc2CC1=O	94.8*	3.8	5.5	nt	1.4	nt
Cc1ccc(S(=O)(=O)N[C@@H]2C=C[C@@H](CC(=O)N3CCc4ccccc4C3)O[C@@H]2CO)cc1	3.3	28.2*	-3.8	nt	-1.6	nt
CCC(=NCCc1ccccc1)C1=C(O)CCC1=O	nt	nt	nt	-0.7	nt	64.4*
COc1ccc(C)cc1Nc1n[n+](-c2ccccc2)c(-c2ccc(OC)c(OC)c2OC)s1	0.0	92.3*	nt	0.1	0.7	-3.2
CCC(=O)N1CC2(C1)[C@H](c1ccc(-c3ccc(F)cc3)cc1)[C@H](CO)N2C(C)=O	5.2	1.4	0.2	nt	-0.3	nt
C/C=C/c1ccc([C@@H]2[C@@H](CO)N3C(=O)CN(C(=O)c4ccccc4)C[C@H]23)cc1	6.2	6.6	-0.2	nt	-0.4	nt
COc1ccccc1S(=O)(=O)N[C@@H]1CC[C@H](CCNC(=O)C2CCCC2)O[C@@H]1CO	-0.4	1.7	5.5	nt	3.1	nt
COc1ccc(-c2cnc3c(c2)C(=O)N([C@@H](C)CO)C[C@@H](C)[C@H](CN(C)S(C)(=O)=O)O3)cc1	-5.4	2.9	-1.1	nt	-4.6	nt
C[C@@H]1CN([C@H](C)CO)C(=O)c2cc(NS(=O)(=O)c3cn(C)cn3)ccc2O[C@H]1CN(C)Cc1ccccc1	9.9	20.8*	-7.9	nt	0.1	nt
CCCC(=O)Nc1ccc2c(c1)C(=O)N(C)C[C@H](OC)[C@H](C)CN(C(=O)c1cnccn1)[C@@H](C)CO2	-9.0	-1.6	-6.5	nt	-0.5	nt
CCC(=O)N1[C@H](CO)[C@@H](c2ccccc2)C12CN(CCC(F)(F)F)C2	2.6	3.5	15.4*	nt	-1.4	nt
CCCN1[C@@H]2c3ccc(-c4ccccc4)c(=O)n3C[C@@H]2[C@@H](CO)[C@@H]1C(=O)NCC1CC1	31.6	?	9.4	nt	2.0	nt
